Legend:
[1] = target: Spermidine/spermine N(1)-acetyltransferase (SAT) (Mus musculus) (UniProt Q6P8J2+P48026); assay: Effect on Spermidine/Spermine-Acetyltransferase (SSAT ) at 10 uM at 48 hour in L1210 cells; type: functional, cell-based
How it was run: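 L1210 cells were exposed to 10 μM triamine for 48 h. SSAT activity was taken as [14C]N1-acetylspermidine formed from spermidine and [14C]acetyl-CoA, given as percent of untreated control. DENSPM-treated cells served as positive control. Values are the mean of at least three experiments.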

[2] = target: T1, S-adenosylmethionine decarboxylase proenzyme 1 (Mus musculus) (UniProt P0DMN7); assay: Effect on S-Adenosyl-methionine decarboxylase (AdoMetDC) tested at 1 uM at 6 hour in L1210 cells; type: functional, cell-based
T1 sequence (whole entry): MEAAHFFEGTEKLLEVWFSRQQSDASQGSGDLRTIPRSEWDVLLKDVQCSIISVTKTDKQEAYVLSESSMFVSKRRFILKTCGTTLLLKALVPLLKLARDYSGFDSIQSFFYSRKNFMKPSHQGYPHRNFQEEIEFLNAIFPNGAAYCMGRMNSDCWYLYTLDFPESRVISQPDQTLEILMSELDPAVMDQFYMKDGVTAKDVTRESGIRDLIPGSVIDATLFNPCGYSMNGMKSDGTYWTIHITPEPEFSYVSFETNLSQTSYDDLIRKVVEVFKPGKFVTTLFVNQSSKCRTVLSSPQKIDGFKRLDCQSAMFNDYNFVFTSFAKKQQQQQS
How it was run: (§1)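 L1210 cells were exposed to 1 μM analogue, for 4 h (ODC) or 6 h (AdoMetDC). Activity was measured as 14CO2 released from [14C]carboxyl-labelled L-ornithine (ODC) or S-adenosyl-L-methionine (AdoMetDC) and given as percent of untreated control. Each run included DEHSPM-treated positive controls. Values are the mean of at least three experiments.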

L1210 [3] = assay: Growth inhibitory activity against L1210 cells (48h); type: functional, cell-based; conditions: Mus musculus, L1210, 48 h
How it was run: (§2)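 Murine L1210 leukemia cells were kept in log growth in RPMI-1640 with 10% fetal calf serum or NuSerum, HEPES-MOPS buffer and 1 mM aminoguanidine. IC50 is the concentration giving 50% of untreated control growth, as the mean of at least two experiments.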

L1210 [4] = assay: Percentage of spermidine after 48 hr of exposure to the compound (500(15)uM ) in L1210 cells; type: functional, Mus musculus
How it was run: (§3)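 Log-phase L1210 cells were treated for 48 h with analogue at two concentrations. Cells were washed twice in cold RPMI-1640 and extracted with 0.6 N HClO4. Putrescine, spermidine and spermine were quantified by HPLC of dansyl derivatives and given as percent of untreated controls. Runs were in triplicate with untreated controls.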

L1210 [5] = assay: Intracellular levels in L1210 cells following 500 uM exposure.; type: functional, Mus musculus
How it was run: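 L1210 cells were grown 48 h in medium containing 500 μM analogue. Cellular contents were analysed by HPLC of dansyl derivatives and given as pmol/10^6 cells, as parent drug and metabolites with the % of total drug in the cell.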

[6] = Binding affinity values for polyamine transporter was determined
[7] = Effect on ornithine decarboxylase (ODC) tested at 1 uM at 4 hour in L1210 cells; type: functional, Mus musculus; how it was run: as §1
L1210 [8] = assay: Percentage of putrescine after 48 hr exposure to the compound (500(15)uM ) in L1210 cells; type: functional, Mus musculus; how it was run: as §3
L1210 [9] = assay: Percentage of spermine after 48 hr exposure to the compound (500(15)uM ) in L1210 cells; type: functional, Mus musculus
How it was run: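 Log-phase murine L1210 leukemia cells (RPMI-1640, 10% fetal calf serum or NuSerum, HEPES-MOPS buffer, 1 mM aminoguanidine) exposed 48 h to analogue at two concentrations. Cells washed twice in cold RPMI-1640 and extracted with 0.6 N HClO4. Spermine in extracts quantified by HPLC of DANSYL derivatives and expressed as percent of untreated controls. Triplicate flasks per condition.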

L1210 [10] = assay: Percentage of putrescine after 48 hr exposure to the compound (100(3)uM ) in L1210 cells; type: functional, Mus musculus; how it was run: as §3
L1210 [11] = assay: Percentage of spermidine after 48 hr of exposure to the compound (100(3)uM ) in L1210 cells; type: functional, Mus musculus; how it was run: as §3
L1210 [12] = assay: Growth inhibitory activity against L1210 cells (96h); type: functional, cell-based; conditions: Mus musculus, L1210, 96 h; how it was run: as §2
[13] = The chronic lethal dose administered as intraperitoneal injection in mice; type: ADME; conditions: mouse, in vivo, ip
How it was run: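 Female CD-1 mice, 10–12 weeks old. Analogue given as hydrochloride salt by ip injection three times daily for 6 days (18 doses). Appetite, weight and appearance monitored daily, and lethality scored 10 days after the final dose.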

L1210 [14] = assay: Percentage of spermidine (after 48 hr exposure to 500 uM) in L1210 cells.
L1210 [15] = assay: Percentage of spermidine (after 48 hr exposure to 100 uM) in L1210 cells.
L1210 [16] = assay: Percentage of putrescine (after 48 hr exposure to 100 uM) in L1210 cells.; type: functional, Mus musculus; how it was run: as §3
L1210 [17] = assay: Percentage of putrescine after 48 hr exposure to the compound (500 uM ) in L1210 cells; type: functional, Mus musculus; how it was run: as §3
L1210 [18] = assay: Percentage of spermine (after 48 hr exposure to 100 uM) in L1210 cells.; type: functional, Mus musculus; how it was run: as §3
L1210 [19] = assay: Percentage of spermine (after 48 hr exposure to 500 uM) in L1210 cells.; type: functional, Mus musculus; how it was run: as §3

Sequence of Spermidine/spermine N(1)-acetyltransferase (SAT) (Mus musculus) (P48026 whole entry, looked up): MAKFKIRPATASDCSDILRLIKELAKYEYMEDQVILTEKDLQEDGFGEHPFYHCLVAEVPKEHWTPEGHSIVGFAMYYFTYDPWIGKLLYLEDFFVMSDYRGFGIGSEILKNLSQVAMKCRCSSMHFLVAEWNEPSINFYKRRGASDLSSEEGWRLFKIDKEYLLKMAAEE
Sequence of Spermidine/spermine N(1)-acetyltransferase (SAT) (Mus musculus) (Q6P8J2 whole entry, looked up): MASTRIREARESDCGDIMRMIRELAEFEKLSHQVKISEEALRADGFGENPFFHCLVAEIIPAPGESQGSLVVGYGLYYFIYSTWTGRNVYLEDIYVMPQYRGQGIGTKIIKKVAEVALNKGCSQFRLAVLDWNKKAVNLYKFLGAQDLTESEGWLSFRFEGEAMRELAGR

Row | Structure (SMILES) | SSAT [1] [%] | AdoMetDC [2] [%] | IC50 (L1210 [3]) [µM] | Ki [6] [µM] | IC50 (L1210 [12]) [µM] | Polyamine (L1210 [4]) [%] | Picoequivalents of amine/10e6 cells (L1210 [5]) | ODC [7] [%] | Polyamine (L1210 [8]) [%] | Polyamine (L1210 [9]) [%] | Polyamine (L1210 [10]) [%] | Polyamine (L1210 [11]) [%] | LD50 [13] [mg/kg/day] | Spermidine % (L1210 [14]) [%] | Spermidine % (L1210 [15]) [%] | Polyamine (L1210 [16]) [%] | Polyamine (L1210 [17]) [%] | Polyamine (L1210 [18]) [%] | Polyamine (L1210 [19]) [%]
1 | CCNCCCCNCCCCCNCCCCNCC | – | – | – | – | – | – | – | – | – | – | – | – | 48 | – | – | – | – | – | –
2 | NCCCCCNCCCCN | 410 | 57 | > 100 | 1.4 | 0.18 | – | – | 19 | – | – | – | – | – | 0 | 1 | 0 | – | 53 | 35
3 | NCCCCNCCCCN | 430 | 54 | > 100 | 3.4 | 3 | – | – | 11 | – | – | – | – | – | 2 | 4 | 0 | – | 32 | 21
4 | CNCCCCNCCCNC | 270 | 68 | > 100 | 5.1 | 1.7 | – | 16090 | 22 | – | – | – | – | – | 0 | 5 | 0 | 0 | 58 | 54
5 | NCCCCNCCCN [SPERMIDINE] | 160 | 43 | > 100 | 2.2 | > 100 | – | – | 16 | – | – | – | – | – | – | – | 0 | 0 | – | –
6 | CCCNCCCCNCCCN | 500 | 64 | > 100 | 8.5 | 55 | – | 19590 | 14 | – | – | – | – | – | 16 | 33 | 0 | 0 | – | 95
7 | CCCNCCCNCCCCN | 1200 | 56 | > 100 | 3 | 28 | – | 18250 | 18 | – | – | – | – | – | 15 | 25 | 0 | 0 | 90 | 72
8 | CCCNCCCNCCCN | 470 | 38 | > 100 | 33 | 100 | – | 17710 | 33 | – | – | – | – | – | 15 | 29 | 0 | 0 | 56 | 49
9 | CCNCCCCNCCCN | 400 | 54 | > 100 | 7 | 40 | – | 17990 | 17 | – | – | – | – | – | 15 | 26 | 0 | 0 | 84 | 61
10 | CCNCCCNCCCCN | 430 | 58 | > 100 | 8.6 | 4 | – | 16990 | 10 | – | – | – | – | – | 14 | 25 | 0 | 0 | 80 | 53
11 | CCNCCCCCNCCCCNCCCCCNCC | – | – | 0.4 | – | – | – | – | – | – | – | – | – | 36 | – | – | – | – | – | –
12 | CCNCCCNCCCN | 390 | 58 | > 100 | 34 | > 100 | – | – | 42 | – | – | – | – | – | – | – | – | – | – | –

The next lines start with results.

Row | SSAT [1] [%] | AdoMetDC [2] [%] | IC50 (L1210 [3]) [µM] | Ki [6] [µM] | IC50 (L1210 [12]) [µM] | Structure (SMILES) | Polyamine (L1210 [4]) [%] | Picoequivalents of amine/10e6 cells (L1210 [5]) | ODC [7] [%] | Polyamine (L1210 [8]) [%] | Polyamine (L1210 [9]) [%] | Polyamine (L1210 [10]) [%] | Polyamine (L1210 [11]) [%] | LD50 [13] [mg/kg/day] | Spermidine % (L1210 [14]) [%] | Spermidine % (L1210 [15]) [%] | Polyamine (L1210 [16]) [%] | Polyamine (L1210 [17]) [%] | Polyamine (L1210 [18]) [%] | Polyamine (L1210 [19]) [%]
13 | 1030 | 107 | > 100 | 26 | 33 | CCCNCCCCNCCCNCCC | 12 | 15330 | 75 | 0 | 99 | 6 | 35 | – | – | – | – | – | – | –
14 | 510 | 86 | > 100 | 5.5 | 0.9 | CNCCCCNCCCCNC | – | 20340 | 20 | – | – | – | – | – | 0 | 3 | 0 | 0 | – | –
15 | 420 | 123 | > 100 | 67 | 6 | CCCNCCCCNCCCCNCCC | – | 15990 | 86 | – | – | – | – | – | 7 | 19 | 0 | 0 | – | –
16 | 220 | 99 | > 100 | 125 | 60 | CCCNCCCNCCCNCCC | – | 15010 | 100 | – | – | – | – | – | 71 | 76 | 70 | 68 | 96 | –
17 | 90 | 123 | > 100 | 87 | 6 | CCCNCCCCCNCCCCCNCCC | – | 13910 | 73 | – | – | – | – | – | 69 | 73 | 59 | 51 | 97 | –
18 | 250 | 41 | > 100 | 60 | 4.8 | CNCCCNCCCNC | – | 18400 | 17 | – | – | – | – | – | 6 | 9 | 0 | 0 | 58 | 48
19 | 90 | 88 | 100 | 14 | 0.4 | NCCCCCNCCCCCN | – | – | 16 | – | – | – | – | – | 0 | 0 | 0 | 0 | 33 | 20
20 | 570 | 59 | 100 | 5 | 0.6 | CCCNCCCCNCCCCN | – | 20550 | 20 | – | – | – | – | – | 0 | 2 | 0 | 0 | 82 | 66
21 | 80 | 86 | 100 | 75 | 1.2 | CCCNCCCCCNCCCCNCCC | – | 15150 | 83 | – | – | – | – | – | 31 | 40 | 0 | 0 | – | –

— ChEMBL document CHEMBL1130028, “A comparison of structure-activity relationships between spermidine and spermine analogue antineoplastics” (J Med Chem, 1997)
